This note sets out measurements from ChEMBL document CHEMBL4706682, “Development of Novel Mitochondrial Pyruvate Carrier Inhibitors to Treat Hair Loss” (J Med Chem, 2021).

Active and inactive are the calls of the source. Unless noted, the calls are words filed in the database; no cut-off is given here.

The first series has as its system MCF-10A. The series is described as follows: Inhibition of MPC in human MCF-10A cells assessed as increase in cellular lactate production at 10 uM incubated for 24 to 30 hrs. Type of series: cell-based. To be noted: time 24-30 hrs. The essentials: (§1)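 MCF10A cells were seeded in triplicate and treated the next day with analogue or an equal volume of DMSO for 24-30 h. Lactate in the culture medium was measured on a BioProfile Basic Analyzer. It was normalized to cell number and run time to give a rate (nmol lactate per million cells per hour), relative to DMSO. Statistics were one-way ANOVA with Dunnett's post-test against DMSO.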
Turning to `CC(C)(C)OC(=O)/C(C#N)=C/c1cn(Cc2cc(C(F)(F)F)cc(C(F)(F)F)c2)c2ccccc12`, the inhibition entry was “inactive”.
In the case of `N#C/C(=C\c1ccccc1F)C(=O)O`, the inhibition entry is “inactive”.
Still for that read-out and setting: with `CCOC(=O)/C(C#N)=C/c1cn(C(=O)Cc2cc(C(F)(F)F)cc(C(F)(F)F)c2)c2ccccc12` the entry was “inactive”.
`N#C/C(=C\c1cn(Cc2cc(C(F)(F)F)cc(C(F)(F)F)c2)c2cccc(F)c12)C(=O)O`: the inhibition entry is “Active”.
Same read-out and setting: with `CCOC(=O)/C(C#N)=C/c1cn(-c2ccc(OC)cc2)c2ccccc12` the entry was “Active”.
On the same count and under the same terms, then `N#C/C(=C\c1cn(Cc2cc(F)cc(F)c2)c2ccc(F)cc12)C(=O)O`, with “Active”; and `N#C/C(=C\c1cn(Cc2cc(C(F)(F)F)cc(C(F)(F)F)c2)c2cccc(Cl)c12)C(=O)O`, with “Active”; and `N#C/C(=C\c1cn(Cc2cc(C(F)(F)F)cc(C(F)(F)F)c2)c2ccccc12)P(=O)(O)O`, with “inactive”.
Still for that read-out and setting: then `CCOC(=O)/C(C#N)=C/c1cn(-c2ccccc2)c2ccccc12`, with “inactive”.
Turning to `COc1ccccc1-n1cc(/C=C(\C#N)C(=O)O)c2ccccc21`, the inhibition result was “Active”.
On the same count and under the same terms, with `N#C/C(=C\c1cn(Cc2cc(C(F)(F)F)cc(C(F)(F)F)c2)c2cccc(C(=O)O)c12)C(=O)O` the entry was “inactive”.
On the same count and under the same terms, then `N#C/C(=C\c1cn(Cc2cc(C(F)(F)F)cc(C(F)(F)F)c2)c2nccc(Br)c12)C(=O)O`, with “Active”.
As for `CCOC(=O)/C(C#N)=C/c1cn(Cc2cc(C(F)(F)F)cc(C(F)(F)F)c2)c2ncccc12`, the inhibition result is “Active”.
As for `CCOP(=O)(OCC)/C(C#N)=C/c1cn(Cc2cc(C(F)(F)F)cc(C(F)(F)F)c2)c2ncccc12`, the inhibition entry is “Active”.
Same read-out and setting: then `CCOC(=O)/C(C#N)=C/c1cn(Cc2cc(C(F)(F)F)cc(C(F)(F)F)c2)c2cccc(Br)c12`, with “Active”; and `N#C/C(=C\c1cn(Cc2cc(F)cc(F)c2)c2ccccc12)C(=O)O`, with “Active”.
For `N#C/C(=C\c1cn(Cc2cc(C(F)(F)F)cc(C(F)(F)F)c2)c2ccc(Cl)cc12)C(=O)O`, the inhibition result is “inactive”.
Same read-out and setting: with `N#C/C(=C\c1ccc(F)cc1F)C(=O)O` the entry was “inactive”.
The same measure, in the same setting: with `N#C/C(=C\c1cn(Cc2ccc(F)cc2)c2ccccc12)C(=O)O` the entry was “Active”; with `CCOC(=O)/C(C#N)=C/c1cn(Cc2cc(F)cc(F)c2)c2ccccc12`, “Active”; with `N#C/C(=C\c1ccc(F)c(C(F)(F)F)c1)C(=O)O`, “inactive”.
Still for that read-out and setting: with `N#C/C(=C\c1ccc(C(F)(F)F)cc1)C(=O)O` the entry was “inactive”.
For `N#C/C(=C\c1cn(Cc2cc(C(F)(F)F)cc(C(F)(F)F)c2)c2c(Cl)cccc12)C(=O)O`, the inhibition result was “inactive”.
As to `N#C/C(=C\c1ccc(F)cc1)C(=O)O`, the inhibition result is “inactive”.
On the same count and under the same terms, with `N#C/C(=C\c1cn(Cc2cc(C(F)(F)F)cc(C(F)(F)F)c2)c2cccc(OCc3ccccc3)c12)C(=O)O` the entry was “inactive”; with `CCOC(=O)/C(C#N)=C/c1cn(-c2ccccc2OC)c2ccccc12`, “Active”; with `N#C/C(=C\c1ccc(O)cc1)C(=O)O`, “inactive”.
With `N#CC(C#N)=Cc1cn(-c2ccccc2)c2ccccc12`, the inhibition result was “inactive”.
On the same count and under the same terms, with `CCOC(=O)/C(C#N)=C/c1cn(Cc2cc(C(F)(F)F)cc(C(F)(F)F)c2)c2ccccc12` the entry was “Active”; with `N#C/C(=C\c1cn(Cc2ccccc2)c2ccccc12)C(=O)O`, “Active”; with `N#C/C(=C\c1cc(C(F)(F)F)cc(C(F)(F)F)c1)C(=O)O`, “inactive”.
Still for that read-out and setting: then `N#C/C(=C\c1c[nH]c2ccccc12)C(=O)O`, with “inactive”; and `N#C/C(=C\c1ccccc1)C(=O)O`, with “inactive”; and `N#C/C(=C\c1cn(Cc2cc(C(F)(F)F)cc(C(F)(F)F)c2)c2cccc(Br)c12)C(=O)O`, with “Active”.
On the same count and under the same terms, with `N#C/C(=C\c1cn(-c2ccccc2)c2ccccc12)C(=O)O` the entry was “Active”; with `CCOC(=O)/C(C#N)=C/c1cn(Cc2cc(C(F)(F)F)cc(C(F)(F)F)c2)c2cccc(F)c12`, “Active”; with `N#C/C(=C\c1cn(Cc2cc(C(F)(F)F)cc(C(F)(F)F)c2)c2ncccc12)C(=O)O`, “Active”.
For the molecule `CCOC(=O)/C(C#N)=C/c1cn(Cc2ccc(F)c(F)c2)c2ccccc12`, the inhibition entry was “Active”.
The same measure, in the same setting: then `N#C/C(=C\c1cn(Cc2cc(C(F)(F)F)cc(C(F)(F)F)c2)c2ccccc12)C(=O)O`, with “Active”; and `N#C/C(=C\c1cn(Cc2cc(C(F)(F)F)cc(C(F)(F)F)c2)c2cccc(C#N)c12)C(=O)O`, with “Active”.
For `N#C/C(=C\c1cn(Cc2cc(C(F)(F)F)cc(C(F)(F)F)c2)c2c(OCc3ccccc3)cccc12)C(=O)O`, the inhibition entry was “Active”.
On the same count and under the same terms, then `CCOC(=O)/C(C#N)=C/c1cn(Cc2ccc(F)cc2)c2ccccc12`, with “Active”; and `COC(=O)/C(C#N)=C/c1cn(Cc2cc(C(F)(F)F)cc(C(F)(F)F)c2)c2ccccc12`, with “inactive”; and `N#C/C(=C\c1cn(Cc2cc(C(F)(F)F)cc(C(F)(F)F)c2)c2nccc(Cl)c12)C(=O)O`, with “Active”.
Same read-out and setting: then `N#C/C(=C\c1cn(Cc2ccc(F)c(F)c2)c2cc(F)ccc12)C(=O)O`, with “Active”; and `N#C/C(=C\c1cn(Cc2ccc(F)c(F)c2)c2ccccc12)C(=O)O`, with “Active”; and `N#C/C(=C\c1ccc(F)c(F)c1)C(=O)O`, with “inactive”.
Same read-out and setting: with `CCOC(=O)/C(C#N)=C/c1c[nH]c2ccccc12` the entry was “inactive”; with `N#C/C(=C\c1cn(Cc2ccc(F)c(F)c2)c2ccc(F)cc12)C(=O)O`, “Active”.
Consider `N#CC(Cc1cn(-c2ccccc2)c2ccccc12)C(=O)O` (stereo unspecified), for which the inhibition result was “inactive”.
Still for that read-out and setting: then `COc1cccc2c1c(/C=C(\C#N)C(=O)O)cn2Cc1cc(C(F)(F)F)cc(C(F)(F)F)c1`, with “Active”; and `N#C/C(=C\c1cn(Cc2cc(C(F)(F)F)cc(C(F)(F)F)c2)c2ccccc12)C(N)=O`, with “Active”.
The same measure, in the same setting: then `N#C/C(=C\c1cn(Cc2cc(C(F)(F)F)cc(C(F)(F)F)c2)c2cc(Cl)ccc12)C(=O)O`, with “inactive”; and `N#C/C(=C\c1cccc(C(F)(F)F)c1Cl)C(=O)O`, with “inactive”.
On the same count and under the same terms, then `COc1ccc(-n2cc(/C=C(\C#N)C(=O)O)c3ccccc32)cc1`, with “Active”; and `CCOC(=O)/C(C#N)=C/c1cn(Cc2ccccc2)c2ccccc12`, with “Active”.
Take `N#C/C(=C\c1cn(Cc2cc(C(F)(F)F)cc(C(F)(F)F)c2)c2cnccc12)C(=O)O`: the inhibition entry is “Active”.
Same read-out and setting: then `N#C/C(=C\c1cn(Cc2cc(C(F)(F)F)cc(C(F)(F)F)c2)c2ccccc12)C(=O)N1CCOCC1`, with “Active”; and `N#C/C(=C\c1cn(Cc2cc(F)cc(F)c2)c2cc(F)ccc12)C(=O)O`, with “Active”; and `CCOP(=O)(OCC)/C(C#N)=C/c1cn(Cc2cc(C(F)(F)F)cc(C(F)(F)F)c2)c2ccccc12`, with “Active”.
The same measure, in the same setting: with `N#C/C(=C\c1cn(Cc2cc(C(F)(F)F)cc(C(F)(F)F)c2)c2c(F)cccc12)C(=O)O` the entry was “Active”; with `N#C/C(=C\c1cn(Cc2cc(C(F)(F)F)cc(C(F)(F)F)c2)c2cccnc12)C(=O)O`, “Active”.
For the molecule `Cc1ccc(/C=C(\C#N)C(=O)O)cc1F`, the inhibition result was “inactive”.
Still for that read-out and setting: then `N#C/C(=C\c1cn(Cc2cc(C(F)(F)F)cc(C(F)(F)F)c2)c2cc(OCc3ccccc3)ccc12)C(=O)O`, with “inactive”.
As for `CCOC(=O)C(=Cc1cn(-c2ccccc2)c2ccccc12)C(=O)O` (mixture of isomers), the inhibition result was “inactive”.

The subject of the next series is MCF-10A. The series is described as follows: Inhibition of MPC in human MCF-10A cells assessed as increase in cellular lactate production incubated for 24 to 30 hrs. The series is classed as cell-based. As to conditions: time 24-30 hrs. Put shortly: as §1
Take `N#C/C(=C\c1cn(-c2ccccc2)c2ccccc12)C(=O)O`: the inhibition entry is “Dose-dependent effect”.

For the next series, the system named is MCF-10A. Briefly: Toxicity in human MCF-10A cells assessed as reduction in cell viability incubated for 24 to 30 hrs. To be noted: time 24-30 hrs. Type of series: cell-based.
For `N#C/C(=C\c1cn(Cc2cc(C(F)(F)F)cc(C(F)(F)F)c2)c2ccccc12)C(N)=O`, the Activity result was “Toxic”.
Consider `N#C/C(=C\c1cn(Cc2cc(C(F)(F)F)cc(C(F)(F)F)c2)c2ccccc12)C(=O)N1CCOCC1`, for which the Activity entry is “Toxic”.

Tested on in the next series: not listed separately
Briefly: (§2) Inhibition of MPC in human MCF-10A cells assessed as reduction in oxygen consumption rate using pyruvate and malate and ADP. The series is classed as cell-based.
Conditions: not given
Put shortly:
(§3)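 A Seahorse XF Analyzer measured the respiration of permeabilized MCF10A cells, with 5 mM pyruvate and 0.5 mM malate as substrates plus ADP (state 3). Cells received half-log doses from 3 nM to 10 µM. OCR (fmol O2 per cell per min) was measured in duplicate and normalized to cell number. IC50 was fitted from the dose-response.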
Regarding `N#C/C(=C\c1cn(Cc2cc(C(F)(F)F)cc(C(F)(F)F)c2)c2ncccc12)C(=O)O`, the half-inhibitory concentration (IC50) stood at 0.0428 µM.
Same read-out and setting: with `N#C/C(=C\c1cn(Cc2cc(C(F)(F)F)cc(C(F)(F)F)c2)c2ccccc12)C(=O)O` the figure was 0.0166 µM.

In the next series the test system is MCF-10A. The series is described as §2. The series is classed as cell-based.
Conditions: not given
The essentials: as §3
For the molecule `N#C/C(=C\c1cn(Cc2cc(C(F)(F)F)cc(C(F)(F)F)c2)c2ncccc12)C(=O)O`, the inhibition entry is “Active”.

A further series relates to Mus musculus. The series is described as follows: Stimulation of hair growth in C57BL/6J mouse shaved at postnatal day 50 during telogen-phase of hair cycle at 20 uM dosed topically to shaved back skin every other day for 2 weeks. The series is classed as functional, organism-based.
Conditions: not given
Put shortly: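 Wild-type C57BL/6J mice were shaved at postnatal day 50. They were treated topically every other day with about 300 µl of compound at 20 µM, suspended in Transderma Plo Ultramax gel, for up to 3 weeks; vehicle served as control. Pigmentation and hair growth (anagen entry) were photographed weekly. Mice were housed under defined pathogen-free conditions.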
In the case of `N#C/C(=C\c1cn(Cc2cc(C(F)(F)F)cc(C(F)(F)F)c2)c2cccc(F)c12)C(=O)O`, the result was Active.
Same read-out and setting: with `N#C/C(=C\c1cn(Cc2cc(C(F)(F)F)cc(C(F)(F)F)c2)c2cccc(Cl)c12)C(=O)O` the entry was “Active”; with `N#C/C(=C\c1cn(Cc2cc(C(F)(F)F)cc(C(F)(F)F)c2)c2cccc(Br)c12)C(=O)O`, “Active”.
The same measure, in the same setting: with `N#C/C(=C\c1cn(Cc2cc(C(F)(F)F)cc(C(F)(F)F)c2)c2ccccc12)C(=O)O` the entry was “Active”; with `N#C/C(=C\c1cn(-c2ccccc2)c2cccc(Cl)c12)C(=O)O`, “Active”.
